MT stabilize HCS: microtubule stabilizers in HeLa cells, primary screen, imaging, high-content imaging; hit rate 0.83% among 200,000; HeLa tubulin immunostaining HCS, 24 h; share of cells brighter than vehicle mean+2SD; % tubulin-high responders, % at 10 µM; AID 2205, 2009;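 active means plate Z-score above 3 for both tubulin-high and condensed-nucleus cell shares, with cell loss under 80%, at 10 µM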;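 further: anti alpha tubulin signal scored within the nucleus-defined area of each cell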
TbHK1 inh: Trypanosoma brucei hexokinase 1 inhibitors, primary screen, biochemical, G6PDH-coupled NADH absorbance, MLSCN library. recombinant TbHK1, G6PDH-coupled NADH A340. inhibition, % at 10 µM. hit rate 0.11% among 220,000. AID 1430, 2008;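 active means inhibition of 50% or more in the single-dose primary screen; inactive means inhibition below 50%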
PGE2 EP2 inh: human EP2 receptor antagonists, primary screen, TR-FRET cAMP, C6 glioma cells; Prostaglandin E2 receptor EP2 subtype (Homo sapiens), P43116; C6 glioma cells expressing human EP2; cells stimulated with saturating PGE2; inhibition, % at 25 µM; hit rate 0.52% among 260,000; AID 1422, 2008;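 active means percent inhibition above 40 after rounding to a whole number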;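 further: rat C6 glioma host cells with rolipram phosphodiesterase inhibitor present; the protocol text gives 20 µM as final concentration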
Target sequence (P43116 whole entry, looked up): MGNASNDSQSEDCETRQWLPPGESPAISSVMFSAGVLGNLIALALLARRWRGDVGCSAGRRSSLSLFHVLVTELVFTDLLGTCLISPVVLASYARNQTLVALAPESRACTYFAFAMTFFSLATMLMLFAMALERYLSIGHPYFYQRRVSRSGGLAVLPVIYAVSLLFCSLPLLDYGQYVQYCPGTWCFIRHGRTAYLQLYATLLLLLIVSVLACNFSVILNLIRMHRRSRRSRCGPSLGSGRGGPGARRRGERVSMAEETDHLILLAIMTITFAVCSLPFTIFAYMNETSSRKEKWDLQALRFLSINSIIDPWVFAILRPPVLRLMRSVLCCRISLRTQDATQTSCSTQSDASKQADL
Efa HMGR inh: inhibitors of E. faecalis class II HMGR, primary screen, biochemical, Enterococcus faecalis; HMG-CoA reductase (Enterococcus faecalis, mvaE); purified E. faecalis HMGR, NADPH absorbance 340 nm kinetic; inhibition, % at 10 µM; hit rate 0.41% among 190,000; AID 1066, 2008;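 active means inhibition above a set limit, the median over all tested compounds plus 3 SD, cut at about 9.5% in these data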;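 further: enzyme runs in reverse so mevalonate oxidation gives rising NADPH absorbance; 0% = complete reaction with DMSO and 100% = background rate lacking mevalonate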
bCat nuc transl: modulators of beta-catenin nuclear translocation, primary screen, imaging, HeLa cells, immunofluorescence, high-content. nuclear translocation activity, % at 5 µM. hit rate 0.3% among 190,000;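 active means nuclear translocation activity above 50% at 5 µM, with a well cell count of 50 or more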;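 further: per-cell ratio of nuclear to cytoplasmic median beta-catenin stain intensity; plate controls were DMSO negative control for no effect and GSK-3 inhibitor IX positive control for full effect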
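Read-out: Nuclear/cytoplasmic beta-catenin signal ratio, % activation | Assay system: Human HeLa cell line | Times: 24 h compound exposure at 37°C, 5% CO2 | Signal: Fluorescence imaging of beta-catenin antibody stain plus DAPI | Dosing: 5 µM primary, 0.02–20 µM confirmation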
EP2 modulator: EP2 receptor modulators, cAMP readout, primary screen, cell-based, HTRF cAMP, PGE2 stimulation | Prostaglandin E2 receptor EP2 subtype (Homo sapiens), P43116 | EP2-expressing cells, cAMP HTRF FRET, PGE2 co-stimulation | induction, % at 25 µM | hit rate 0.83% among 260,000 | AID 940, 2007;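 active means compounds whose cAMP rise, as percent of the full-agonist control response, exceeds 60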;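 further: rat C6 glioma line stably carrying human EP2 under a CMV promoter; the protocol text gives 20 µM as final concentration; 100% = response of wells given 1 µM PGE2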
EP2 cAMP induct: cAMP induction in EP2, EP4, beta2-AR and parental cells, confirmation, counter-screen for EP2 modulator project, cell-based, five parallel assays, C6 glioma, HEK293; shares compounds with EP2 modulator; cAMP HTRF induction; plus low (about EC15) PGE2 agonist; calls only at 20 µM (by protocol); hit rate 47% among 1,300;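 active means cAMP induction above 50% in the main assay while under 30% in all four parallel counter assays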;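 further: rat C6 glioma cells stably expressing human EP2 receptor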
Active calls of the source: *; i = inactive; . = no result shown; + = active, no number; ! = not active in a repeat. Shown are actives, neighbours in structure and some others; about 2.4% of the full set was active somewhere.

SMILES | MT stabilize HCS | TbHK1 inh | PGE2 EP2 inh | Efa HMGR inh | bCat nuc transl | EP2 modulator | EP2 cAMP induct
CC1=Nc2ccccc2/C1=C/c1sc(=S)n(-c2cccc(C(=O)O)c2)c1O | 5 | 2 | 7 | -3 | -6 | 71* | +
O=C(Nc1ccccc1)c1nn(-c2cccc(C(F)(F)F)c2)ccc1=O | 3 | -19 | 8 | 3 | -5 | 84* | +
COc1ccc(C2=NN(C(=O)c3cccs3)C(c3ccc(OC)cc3)C2)cc1 (stereo not given) | 4 | -25 | 5 | -3 | -3 | 31 | .
O=C(NCCc1nc2ccccc2[nH]1)/C(=C/c1ccco1)NC(=O)c1ccccc1Br | 4 | -8 | 7 | 1 | 0 | 39 | .
CCCCC(C(=O)O)C(C)CC(=O)Nc1cccc(C(=O)O)c1 (stereo not given) | 4 | -2 | 15 | -1 | 0 | 7 | .
N#CCSc1nc(-c2ccccc2)c2cc(Cl)ccc2n1 | 4 | -5 | 7 | -1 | 0 | 60 | .
COc1ccc(NC(=O)CCN2CC(C)CC(C)C2)c(OC)c1 (stereo not given) | . | . | 9 | . | . | -10 | .
c1ccn(-c2ncnc3sc4c(c23)CCCC4)c1 | 2 | 0 | 10 | 1 | 0 | 65* | +
Cc1cccc(Cn2c(Cc3ccccc3)nc3ccccc32)c1 | 3 | 30 | 10 | -6 | -1 | 93* | +
O=c1c2c(n3cnnc3n1C1CCCCC1)-c1ccccc1CC21CCCCC1 | 1 | -3 | 9 | 3 | -2 | 68* | +
Oc1c(Cl)cc(Cl)cc1Sc1cc(Cl)cc(Cl)c1O | 7 | 16 | 21 | -3 | . | 76*! | i
Cc1ncc(-c2ccncc2)c(C2CCCN(C(=O)Cn3nnc4ccccc43)C2)n1 (stereo not given) | . | . | . | . | . | -22 | .
CC(C)(C)C1CCC(OC(=O)c2ccncc2)CC1 (stereo not given) | 2 | 1 | -2 | -2 | -6 | 84* | i
CC1=NN(c2ccc(S(=O)(=O)O)cc2)C(=O)/C1=C\c1ccc(Cl)cc1 | . | . | 43* | . | . | 50 | i
CS(=O)(=O)c1cncnc1C1CCCN(C(=O)Cc2ccccc2F)C1 (stereo not given) | . | . | . | . | . | -18 | .
O=C(O)NCc1ccccc1 (tested in a mixture with another compound) | . | . | 8 | . | . | 68* | +
COc1ccccc1CCCNC(=O)c1cnn(-c2ccc(F)cc2)c1 | . | . | 2 | . | . | -98 | .
CC(C)CCSc1nc2ccccc2[nH]1 | 7 | 1 | 8 | -2 | -1 | -24 | .
Cc1ccc(-n2ncc3c2CCCC3NC(=O)c2scnc2C)cc1C (stereo not given) | . | . | 6 | . | . | -77 | .
Cc1nc2cc(-c3cccs3)nn2c(NCCCN)c1C | . | . | 12 | . | . | -45 | .
NC(=O)CN1CCN(C(=O)Nc2ccc(Cl)cc2)CC1 | . | . | 11 | . | . | -9 | .
CCOc1ccc2cc3c(N)c(C(=O)Nc4ccc(C(C)=O)cc4)sc3nc2c1 | . | . | 12 | . | . | -18 | .
COCCCN(C(=O)c1ccco1)c1nc(-c2cc(OC)ccc2OC)cs1 | 2 | 3 | 4 | -6 | -1 | 75* | +
CCN1C(=O)/C(=C2/C=CC=CN2C)SC1=S | 4 | -11 | 5 | 1 | -1 | 75* | i
CCOc1ccc(N(Cc2ccc(OC)cc2)C(=O)c2ccco2)cc1 | 2 | 0 | 7 | -4 | -2 | 65* | i
SMILES | MT stabilize HCS | TbHK1 inh | PGE2 EP2 inh | Efa HMGR inh | bCat nuc transl | EP2 modulator | EP2 cAMP induct
CCN(CC)c1ccc(/C=c2\sc3nnc(-c4ccccc4Cl)n3c2=O)cc1 | 2 | 3 | 10 | -4 | -3 | 5 | .
CNC(=S)N1C2CCCC1CC(NC(=O)c1cccc(F)c1)C2 (stereo not given) | . | . | 2 | . | . | -93 | .
CC1=C(C#N)c2nc(N)c(C#N)c(C)c2/C1=C/c1cccc(F)c1 | . | . | 27 | . | . | -87 | .
CCOc1ccc(S(=O)(=O)N(C)C)cc1-c1nc2c(C(C)(C)C)nn(C)c2c(=O)[nH]1 | 1 | -9 | 36 | -5 | 1 | 14 | .
Cc1ccccc1S(=O)(=O)c1c(C)cc(C)n(C(C)C)c1=O | 2 | 5 | 3 | 5 | -1 | 71* | +
O=C(CSc1nc2ccccc2o1)Nc1ccccc1N1CCCCCC1 | 1 | 17 | 0 | 1 | 1 | 71* | +
Cc1ccc(C(C)C(=O)N2CCC[C@H](Cn3nc(-c4cccs4)ccc3=O)C2)cc1 (stereo not given in full) | . | . | 7 | . | . | -49 | .
COC(=O)c1ccccc1NC(=O)c1cnn2c(C(F)F)cc(C3CC3)nc12 | 2 | -5 | 13 | -3 | . | 76* | i
S=C(Nc1ccccc1)Nc1ccc(Cl)cn1 | 4 | 9 | 7 | -3 | -3 | -35 | .
Cc1sc2nc(SCC(=O)Nc3cc(C(F)(F)F)ccc3Cl)n(C)c(=O)c2c1C | . | . | 7 | . | . | 20 | .
Cc1cccc(/C=N/Nc2cc(N3CCOCC3)nc(N3CCOCC3)n2)c1 | 6 | 7 | 4 | -6 | -1 | 80* | +
Cc1ccc(C)c(NC(=O)c2nc(-c3ccccc3)n(-c3ccccc3)n2)c1 | 2 | 9 | -1 | -8 | 0 | 45 | .
CCc1c(C)sc2ncn(C3CCN(C(=O)c4n[nH]c5c4CCC5)CC3)c(=O)c12 | . | . | 6 | . | . | -60 | .
O=c1oc2c3c4c(cc2c(C(F)(F)F)c1CCN1CCOCC1)CCCN4CCC3 | 4 | -13 | 9 | -5 | . | 73* | i
O=C(O)CSc1ncnc2sc3c(c12)CCC3 | 2 | 4 | 8 | 1 | 0 | 16 | .
CC(C)C1COC(c2cccn2Cc2ccccc2Cl)=N1 (stereo not given) | 6 | 2 | 7 | -4 | 0 | 68* | i
N#Cc1c(-c2cccs2)nc(SCc2ccc(Cl)cc2)[nH]c1=O | 2 | 6 | 19 | -4 | 1 | 75* | i

Screens deposited in PubChem by several laboratories.
